Results published in ChEMBL document CHEMBL1687745 (Antimicrob Agents Chemother, 2009).
Values after ≈ are worked out from the molar mass of the structure shown. Active and inactive are the calls of the source. No cut-off for these calls is given here.

Experiments:
Bacillus anthracis [1] = assay: Antimicrobial activity against Bacillus anthracis Sterne vegetative cells by broth microdilution method; assay type: functional
Bacillus anthracis [2] = assay: Antimicrobial activity against Bacillus anthracis Sterne spores by broth microdilution method; assay type: functional
Bacillus subtilis [3] = assay: Inhibition of cell wall synthesis in Bacillus subtilis BD54 at 5 X MIC by N-acetyl-D-[1-3H] glucosamine incorporation assay; assay type: functional
Outline: (§1)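 Precursors were [methyl-3H]thymidine (DNA), [5-3H]uridine (RNA), L-[4,5-3H]leucine (protein) and N-acetyl-D-[1-3H]glucosamine (cell wall). Samples taken over time, precipitated with equal volume of ice-cold 20% TCA, filtered on glass fibre, and counted. cpm plotted against time.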

Bacillus subtilis [4] = assay: Inhibition of DNA synthesis in Bacillus subtilis BD54 at 5 X MIC by [3H]thymidine incorporation assay; assay type: functional, organism-based; outline: as §1
Bacillus subtilis [5] = assay: Inhibition of RNA synthesis in Bacillus subtilis BD54 at 5 X MIC by [5-3H]uridine incorporation assay; assay type: functional; outline: as §1
Bacillus subtilis [6] = assay: Inhibition of protein synthesis in Bacillus subtilis BD54 at 5 X MIC by L-[4,5-3H]leucine incorporation assay; assay type: functional, organism-based; outline: as §1

| Compound | MIC (Bacillus anthracis [1]) [µg/mL] | MIC (Bacillus anthracis [2]) [µg/mL] | inhibition (Bacillus subtilis [3]) | inhibition (Bacillus subtilis [4]) | inhibition (Bacillus subtilis [5]) | inhibition (Bacillus subtilis [6]) |
| --- | --- | --- | --- | --- | --- | --- |
| C(=C\c1cc2ccc(C3=NCCN3)cc2[nH]1)/c1ccc(C2=NCCN2)cc1 | > 17 | 8.6 (≈ 24.2 µM) |  |  |  |  |
| N=C(N)c1ccc2oc(/C=C/c3cc4ccc(C(=N)N)cc4o3)cc2c1 | > 17 | > 17 |  |  |  |  |
| c1cc(-c2nc3cc(-c4nc5ccc(C6=NCCN6)cc5[nH]4)ccc3[nH]2)ccc1C1=NCCN1 | 22.3 (≈ 49.9 µM) | 1.4 (≈ 3.14 µM) |  |  |  |  |
| N=C(N)c1ccc(-c2[nH]c3cc(C(=N)N)ccc3c2-c2ccccc2)cc1 | 17 (≈ 48.1 µM) | 9 (≈ 25.5 µM) |  |  |  |  |
| N=C(N)c1ccc2[nH]c(/C=C/c3cc4ccc(C(=N)N)cc4o3)cc2c1 | > 17 | 8 (≈ 23.3 µM) |  |  |  |  |
| Cc1c(/C=C/c2cc3cc(C(=N)N)ccc3o2)oc2cc(C(=N)N)ccc12 | > 17 | > 17 |  |  |  |  |
| C(=C\c1cc2ccc(C3=NCCN3)cc2[nH]1)/c1ccc2cc(C3=NCCN3)[nH]c2c1 | 18.7 (≈ 47.4 µM) | 9.3 (≈ 23.6 µM) |  |  |  |  |
| N=C(N)c1ccc(-c2cc3ccc(C(=N)N)cc3s2)cc1 | > 19 | > 19 |  |  |  |  |
| N=C(N)c1ccc(/C=C/c2cc3cc(C(=N)N)ccc3o2)cc1 | > 15 | > 15 |  |  |  |  |
| C(=C\c1cc2ccc(C3=NCCN3)cc2o1)/c1cc2ccc(C3=NCCN3)cc2o1 | 19 (≈ 47.9 µM) | 19 (≈ 47.9 µM) |  |  |  |  |
| N=C(N)c1ccc2oc(CCc3cc4cc(C(=N)N)ccc4o3)cc2c1 | > 17 | > 17 |  |  |  |  |
| N=C(N)c1ccc(/C=C/C=C/c2cc3cc(C(=N)N)ccc3o2)cc1 | 16.1 (≈ 48.7 µM) | 8.1 (≈ 24.5 µM) |  |  |  |  |
| N=C(N)c1ccc2[nH]c(/C=C/c3nc4cc(C(=N)N)ccc4[nH]3)nc2c1 | > 17 | > 17 |  |  |  |  |
| OCCn1c(/C=C/c2nc3ccccc3[nH]2)nc2ccccc21 | > 12 | > 12 |  |  |  |  |
| c1cc(-c2cc3ccc(C4=NCCN4)cc3[nH]2)ccc1C1=NCCN1 | > 16 | > 16 |  |  |  |  |
| N=C(N)c1ccc(-c2ccc(-c3ccc(C(=N)N)cc3)s2)cc1 | > 16 | 16 (≈ 49.9 µM) |  |  |  |  |

| Compound | MIC (Bacillus anthracis [1]) [µg/mL] | MIC (Bacillus anthracis [2]) [µg/mL] | inhibition (Bacillus subtilis [3]) | inhibition (Bacillus subtilis [4]) | inhibition (Bacillus subtilis [5]) | inhibition (Bacillus subtilis [6]) |
| --- | --- | --- | --- | --- | --- | --- |
| C(=C\c1cc2cc(C3=NCCN3)ccc2o1)/c1cc2cc(C3=NCCN3)ccc2[nH]1 | > 19 | 19 (≈ 48 µM) |  |  |  |  |
| N=C(N)c1ccc(NC(=O)c2cc3ccc(C(=N)N)cc3o2)cc1 | > 16 | > 16 |  |  |  |  |
| N=C(N)c1ccc2oc(/C=C/c3cc4cc(C(=N)N)ccc4s3)cc2c1 | 17 (≈ 47.2 µM) | 8.7 (≈ 24.1 µM) |  |  |  |  |
| CO[C@H]1/C=C/O[C@@]2(C)Oc3c(C)c(O)c4c(O)c(c(/C=N/N5CCN(C)CC5)c(O)c4c3C2=O)NC(=O)/C(C)=C\C=C\[C@H](C)[C@H](O)[C@@H](C)[C@@H](O)[C@@H](C)[C@H](OC(C)=O)[C@@H]1C |  |  | Active | Active | Active | Active |
| N=C(N)c1ccc(/C=C/c2cc3ccc(C(=N)N)cc3[nH]2)cc1 | 15 (≈ 49.4 µM) | 7.5 (≈ 24.7 µM) |  |  |  |  |
| N=C(N)c1ccc2cc(C(=N)N)[nH]c2c1 | > 11 | > 11 |  |  |  |  |
| c1cc(-c2cc3ccc(C4=NCCN4)cc3s2)ccc1C1=NCCN1 | > 17 | > 17 |  |  |  |  |
| O=C(Nc1ccc(C2=NCCN2)cc1)c1cc2ccc(C3=NCCN3)cc2[nH]1 | 17.8 (≈ 47.8 µM) | 8.9 (≈ 23.9 µM) |  |  |  |  |
| N=C(N)c1ccc(/C=C/c2cc3cc(C(=N)N)ccc3[nH]2)cc1 | > 15 | 15 (≈ 49.4 µM) |  |  |  |  |
| N=C(N)c1ccc2oc(CCc3cc4ccc(C(=N)N)cc4[nH]3)cc2c1 | 8.4 (≈ 24.3 µM) | 8.4 (≈ 24.3 µM) |  |  |  |  |
| Cc1cc(N)c2cc(NC(=O)Nc3ccc4nc(C)cc(N)c4c3)ccc2n1 [AMINOQUINURIDE] | 17.8 (≈ 47.8 µM) | 4.5 (≈ 12.1 µM) |  |  |  |  |
| N=C(N)c1ccc(-c2cc3cc(C(=N)N)ccc3s2)cc1 | > 15 | > 15 |  |  |  |  |
| Cc1c(/C=C/c2oc3ccc(C(=N)N)cc3c2C)oc2cc(C(=N)N)ccc12 | > 18 | > 18 |  |  |  |  |
| O=C(N[C@H](CO)[C@H](O)c1ccc([N+](=O)[O-])cc1)C(Cl)Cl |  |  | Active | Active | Active | Active |
| c1cc(-c2[nH]c3cc(C4=NCCN4)ccc3c2-c2cc3ccc(C4=NCCN4)cc3[nH]2)ccc1C1=NCCN1 | 24.9 (≈ 48.6 µM) | 24.9 (≈ 48.6 µM) |  |  |  |  |
